From ChEMBL document CHEMBL1777764, “Synthesis and evaluation of 1-(1H-indol-3-yl)ethanamine derivatives as new antibacterial agents” (Bioorg Med Chem, 2011)
Values after ≈ are worked out from the molar mass of the structure shown.

Assays:
[1] = test system: Staphylococcus epidermidis; assay: Antibacterial activity against Staphylococcus epidermidis CIP 81.55 after 18 hrs by broth microdilution method; assay type: functional; details: CIP 81.55, 18 h
Outline: (§1)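 MIC by broth microdilution per ISO 20776-1:2006 and CLSI M07-A8. Inoculum 10^6 cfu/ml in Mueller-Hinton broth with compound serially diluted, final concentrations 2 to 128 ug/ml, duplicate rows, no-drug growth control. Incubation 18 h at 37 °C. MIC taken as lowest concentration giving complete inhibition of visible growth. Each compound tested at least twice.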

Staphylococcus aureus [2] = assay: Antibacterial activity against methicillin-resistant Staphylococcus aureus ATCC 33592 after 18 hrs by broth microdilution method; assay type: functional; details: ATCC 33592, 18 h
Outline: (§2)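 Broth microdilution following ISO 20776-1:2006 and CLSI M07-A8, in Mueller-Hinton broth. Inoculum was 10^6 cfu/ml, with compound serial dilutions spanning 2 to 128 ug/ml and a compound-free growth control well. Plates were incubated 18 h at 37 °C. MIC was the lowest concentration giving complete inhibition of visible growth. Each compound was tested at least twice.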

Staphylococcus aureus [3] = assay: Antibacterial activity against Staphylococcus aureus ATCC 9144 after 18 hrs by broth microdilution method; assay type: functional; details: ATCC 9144, 18 h; outline: as §1
Staphylococcus aureus [4] = assay: Antibacterial activity against Staphylococcus aureus ATCC 25923 after 18 hrs by broth microdilution method; assay type: functional; details: ATCC 25923, 18 h; outline: as §1
Staphylococcus aureus [5] = assay: Antibacterial activity against Staphylococcus aureus ATCC 29213 after 18 hrs by broth microdilution method; assay type: functional; details: ATCC 29213, 18 h; outline: as §1
Staphylococcus aureus [6] = assay: Antibacterial activity against vancomycin intermediate Staphylococcus aureus […] after 18 hrs by broth microdilution method; assay type: functional; outline: as §2
Staphylococcus aureus [7] = assay: Antibacterial activity against Staphylococcus aureus CIP 103428 after 18 hrs by broth microdilution method; assay type: functional; details: CIP 103428, 18 h; outline: as §1
[8] = test system: Staphylococcus epidermidis; assay: Antibacterial activity against Staphylococcus epidermidis CIP 103627 after 18 hrs by broth microdilution method; assay type: functional; details: CIP 103627, 18 h; outline: as §1
[9] = test system: Staphylococcus epidermidis; assay: Antibacterial activity against Staphylococcus epidermidis ATCC 12228 after 18 hrs by broth microdilution method; assay type: functional; details: ATCC 12228, 18 h; outline: as §1
Staphylococcus aureus [10] = assay: Antibacterial activity against Staphylococcus aureus ATCC 6538 after 18 hrs by broth microdilution method; assay type: functional; details: ATCC 6538, 18 h; outline: as §1
Staphylococcus aureus [11] = assay: Antibacterial activity against Staphylococcus aureus CIP 65.6 after 18 hrs by broth microdilution method; assay type: functional; details: CIP 65.6, 18 h; outline: as §1
Streptococcus pneumoniae [12] = assay: Antibacterial activity against Streptococcus pneumoniae ATCC 6303 after 18 hrs by broth microdilution method; assay type: functional; details: ATCC 6303, 18 h
Outline: (§3)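 MIC by broth microdilution per ISO 20776-1:2006 and CLSI M07-A8. Inoculum 10^6 cfu/ml in Mueller-Hinton broth […]. Compound serially diluted, final 2 to 128 ug/ml, duplicate rows, no-drug growth control. Read after 18 h at 37 °C as lowest concentration fully inhibiting visible growth. At least two experiments.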

Streptococcus pneumoniae [13] = assay: Antibacterial activity against Streptococcus pneumoniae ATCC 49619 after 18 hrs by broth microdilution method; assay type: functional; details: ATCC 49619, 18 h; outline: as §3
Staphylococcus aureus [14] = assay: Antibacterial activity against methicillin-resistant Staphylococcus aureus CIP 65.25 after 18 hrs by broth microdilution method; assay type: functional; details: CIP 65.25, 18 h; outline: as §2
MRC5 [15] = assay: Cytotoxicity against human MRC5 cells at 1 uM; assay type: cell-based; details: mrc5, 1 µM
KB [16] = assay: Cytotoxicity against human KB cells at 1 uM; assay type: cell-based
HCT-116 [17] = assay: Cytotoxicity against human HCT116 cells at 1 uM; assay type: cell-based; details: hct-116, 1 µM
MRC5 [18] = assay: Cytotoxicity against human MRC5 cells at 10 uM; assay type: cell-based; details: mrc5, 10 µM
KB [19] = assay: Cytotoxicity against human KB cells at 10 uM; assay type: cell-based
HCT-116 [20] = assay: Cytotoxicity against human HCT116 cells at 10 uM; assay type: cell-based; details: hct-116, 10 µM

| Compound | MIC [1] | MIC (Staphylococcus aureus [2]) | MIC (Staphylococcus aureus [3]) | MIC (Staphylococcus aureus [4]) | MIC (Staphylococcus aureus [5]) | MIC (Staphylococcus aureus [6]) | MIC (Staphylococcus aureus [7]) | MIC [8] | MIC [9] | MIC (Staphylococcus aureus [10]) | MIC (Staphylococcus aureus [11]) | MIC (Streptococcus pneumoniae [12]) | MIC (Streptococcus pneumoniae [13]) | MIC (Staphylococcus aureus [14]) | Activity (MRC5 [15]) | Activity (KB [16]) | Activity (HCT-116 [17]) | Activity (MRC5 [18]) | Activity (KB [19]) | Activity (HCT-116 [20]) |
| --- | --- | --- | --- | --- | --- | --- | --- | --- | --- | --- | --- | --- | --- | --- | --- | --- | --- | --- | --- | --- |
| CC(C)CC(c1c[nH]c2ccc(Br)cc12)N(O)Cc1ccccc1 (stereo not given) | > 128 µg/mL | > 128 µg/mL | > 128 µg/mL | > 128 µg/mL | > 128 µg/mL | > 128 µg/mL | > 128 µg/mL | > 128 µg/mL | > 128 µg/mL | > 128 µg/mL | > 128 µg/mL | > 128 µg/mL | > 128 µg/mL | > 128 µg/mL | – | – | – | – | – | – |
| CC(c1c[nH]c2ccc(Cl)cc12)N(O)Cc1ccccc1 (stereo not given) | > 128 µg/mL | > 128 µg/mL | > 128 µg/mL | > 128 µg/mL | > 128 µg/mL | > 128 µg/mL | > 128 µg/mL | > 128 µg/mL | > 128 µg/mL | > 128 µg/mL | > 128 µg/mL | > 128 µg/mL | > 128 µg/mL | > 128 µg/mL | – | – | – | – | – | – |
| CC(C)CC(NO)c1c[nH]c2ccc(I)cc12 (stereo not given) | 16 µg/mL (≈ 46.5 µM) | – | 32 µg/mL (≈ 93 µM) | 32 µg/mL (≈ 93 µM) | 32 µg/mL (≈ 93 µM) | – | 32 µg/mL (≈ 93 µM) | 16 µg/mL (≈ 46.5 µM) | 16 µg/mL (≈ 46.5 µM) | 32 µg/mL (≈ 93 µM) | 32 µg/mL (≈ 93 µM) | – | – | – | Non-toxic | Non-toxic | Non-toxic | Non-toxic | Non-toxic | Non-toxic |
| CC(C)CC(c1c[nH]c2ccccc12)N(O)Cc1ccccc1 (stereo not given) | 16 µg/mL (≈ 51.9 µM) | – | 32 µg/mL (≈ 104 µM) | 32 µg/mL (≈ 104 µM) | 32 µg/mL (≈ 104 µM) | – | 32 µg/mL (≈ 104 µM) | 16 µg/mL (≈ 51.9 µM) | 16 µg/mL (≈ 51.9 µM) | 32 µg/mL (≈ 104 µM) | 32 µg/mL (≈ 104 µM) | – | – | – | Non-toxic | Non-toxic | Non-toxic | Non-toxic | Non-toxic | Non-toxic |
| CC(c1c[nH]c2ccc(I)cc12)N(O)Cc1ccccc1 (stereo not given) | > 128 µg/mL | > 128 µg/mL | > 128 µg/mL | > 128 µg/mL | > 128 µg/mL | > 128 µg/mL | > 128 µg/mL | > 128 µg/mL | > 128 µg/mL | > 128 µg/mL | > 128 µg/mL | > 128 µg/mL | > 128 µg/mL | > 128 µg/mL | – | – | – | – | – | – |
| CC(C)(C)OC(=O)NCC(c1c[nH]c2cccc(Br)c12)N(O)Cc1ccccc1 (stereo not given) | > 128 µg/mL | > 128 µg/mL | > 128 µg/mL | > 128 µg/mL | > 128 µg/mL | > 128 µg/mL | > 128 µg/mL | > 128 µg/mL | > 128 µg/mL | > 128 µg/mL | > 128 µg/mL | > 128 µg/mL | > 128 µg/mL | > 128 µg/mL | – | – | – | – | – | – |
| CC(C)CC(NO)c1c[nH]c2ccccc12 (stereo not given) | 32 µg/mL (≈ 147 µM) | – | 64 µg/mL (≈ 293 µM) | 64 µg/mL (≈ 293 µM) | 64 µg/mL (≈ 293 µM) | – | 64 µg/mL (≈ 293 µM) | 32 µg/mL (≈ 147 µM) | 32 µg/mL (≈ 147 µM) | 64 µg/mL (≈ 293 µM) | 64 µg/mL (≈ 293 µM) | – | – | – | Non-toxic | Non-toxic | Non-toxic | Non-toxic | Non-toxic | Non-toxic |
| CC(C)(C)OC(=O)NCC(c1c[nH]c2ccc(I)cc12)N(O)Cc1ccccc1 (stereo not given) | 8 µg/mL (≈ 15.8 µM) | 8 µg/mL (≈ 15.8 µM) | 8 µg/mL (≈ 15.8 µM) | 8 µg/mL (≈ 15.8 µM) | 8 µg/mL (≈ 15.8 µM) | 8 µg/mL (≈ 15.8 µM) | 8 µg/mL (≈ 15.8 µM) | 8 µg/mL (≈ 15.8 µM) | 8 µg/mL (≈ 15.8 µM) | 8 µg/mL (≈ 15.8 µM) | 8 µg/mL (≈ 15.8 µM) | 64 µg/mL (≈ 126 µM) | 64 µg/mL (≈ 126 µM) | 8 µg/mL (≈ 15.8 µM) | Non-toxic | Non-toxic | Non-toxic | – | – | – |
| CC(C)(C)OC(=O)NCC(c1c[nH]c2cc(Cl)ccc12)N(O)Cc1ccccc1 (stereo not given) | 16 µg/mL (≈ 38.5 µM) | 16 µg/mL (≈ 38.5 µM) | 16 µg/mL (≈ 38.5 µM) | 16 µg/mL (≈ 38.5 µM) | 16 µg/mL (≈ 38.5 µM) | 16 µg/mL (≈ 38.5 µM) | 16 µg/mL (≈ 38.5 µM) | 16 µg/mL (≈ 38.5 µM) | 16 µg/mL (≈ 38.5 µM) | 16 µg/mL (≈ 38.5 µM) | 16 µg/mL (≈ 38.5 µM) | > 128 µg/mL | > 128 µg/mL | 16 µg/mL (≈ 38.5 µM) | Non-toxic | Non-toxic | Non-toxic | – | – | – |
